Reference: ChEMBL document CHEMBL1255483, “Intra- and extracellular activities of dicloxacillin against Staphylococcus aureus in vivo and in vitro” (Antimicrob Agents Chemother, 2010)
≈ marks a conversion by molar mass, not a printed value. Calls of active or inactive are those of the source. No cut-off for these calls is given here.

Legend:
[1] = fT>MIC in Staphylococcus aureus E19977 infected NMRI mouse at 300 mg/kg administered every 12 hrs; assay type: functional
How it was run: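 Calculated percentage of 24 h at steady state that free plasma DCX exceeds the strain MIC (microdilution, pH 7.4). Concentrations were simulated from single subcutaneous dose plasma curves in NMRI mice (S. lutea bioassay), adjusted with a square-root model of concentration-dependent free fraction from ultrafiltration. The regimen was dosed subcutaneously in mice infected intraperitoneally with 10^7.4 CFU, and peritoneal CFU were read after 24 h of therapy.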

Staphylococcus aureus [2] = assay: Bacteriostatic activity against Staphylococcus aureus E19977 after 24 hrs; assay type: functional
How it was run: (§1)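 Extracellular broth time- and concentration-kill test. The inoculum was ~10⁶ CFU/ml, exposed to a wide range of DCX concentrations, with CFU counted after 5 and 24 h. The read-out was Δlog CFU/ml versus time zero (mean ± SD, n = 3). A sigmoidal fit with slope 1 gave Emax and EC50. Cstatic was read by graphical interpolation as the concentration giving no change from the inoculum.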

Staphylococcus aureus [3] = assay: Bacteriostatic activity against Staphylococcus aureus ATCC 25923 infected in human THP-1 cells after 24 hrs; assay type: functional
How it was run: (§2)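 Human THP-1 macrophages were infected with opsonized S. aureus at 4 bacteria per macrophage for 45 min. Non-phagocytized bacteria were removed by washing and a brief incubation in PBS with gentamicin 50 mg/liter. Cells were then incubated up to 24 h with DCX over a wide range of extracellular concentrations. The read-out was Δlog CFU per mg cell protein versus time zero (n = 3), with sigmoidal fitting and Cstatic by interpolation.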

Staphylococcus aureus [4] = assay: Bacteriostatic activity against Staphylococcus aureus ATCC 25923 infected in human THP-1 cells at 10 times MIC after 5 hrs; assay type: functional, organism-based; how it was run: as §2
Staphylococcus aureus [5] = assay: Bacteriostatic activity against Staphylococcus aureus ATCC 25923 infected in human THP-1 cells at MIC after 5 hrs; assay type: functional, organism-based; how it was run: as §2
Staphylococcus aureus [6] = assay: Bactericidal activity against Staphylococcus aureus E19977 assessed as log reduction in bacterial count at 100 times MIC after 24 hrs by time-kill assay; assay type: functional
How it was run: (§3)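 Broth time-kill: MSSA at 10⁶ CFU/ml exposed to a wide range of dicloxacillin concentrations. CFU counted after 5 and 24 h and expressed as change in log₁₀ CFU/ml from time zero. Multiples refer to the MIC by CLSI microdilution at pH 7.4. n = 3.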

Staphylococcus aureus [7] = assay: Bactericidal activity against Staphylococcus aureus E19977 assessed as log reduction in bacterial count at MIC after 5 hrs by time-kill assay; assay type: functional; how it was run: as §3
Staphylococcus aureus [8] = assay: Bacteriostatic activity against Staphylococcus aureus E19977 at MIC between 5 to 24 hrs; assay type: functional, organism-based; how it was run: as §1
[9] = AUC (24 hrs) in NMRI mouse at 60 mg/kg, sc; assay type: ADME, organism-based; set-up: time < 24 hr, dose 60 mg/kg, route subcutaneous; conditions: plasma
How it was run: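 Single subcutaneous DCX doses given to NMRI mice. Blood was collected into EDTA tubes, and plasma drug was assayed by microbiological bioassay with S. lutea ATCC 9391 (detection limit 1.5 mg/liter, linear to 100 mg/liter). Values came from noncompartmental analysis. Terminal half-life was fitted monoexponentially to the last four time points. AUC24 combined the trapezoidal rule over mean points with exact integration of the fitted curve extrapolated to 24 h.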

[10] = Cmax in NMRI mouse at 60 mg/kg, sc; assay type: ADME, organism-based; set-up: dose 60 mg/kg, route subcutaneous; conditions: in vivo
How it was run: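 Single subcutaneous dicloxacillin doses were given to NMRI mice. EDTA plasma was assayed by microbiological bioassay with S. lutea ATCC 9391 (detection limit 1.5 mg/liter, linear to 100 mg/liter, CV ~5%). Cmax was obtained by noncompartmental analysis.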

[11] = Ratio of fAUC (24 hrs) in NMRI mouse at 120 mg/kg administered every 3 hrs to MIC for Staphylococcus aureus E19977; assay type: functional
How it was run: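 Free-drug AUC24/MIC was modelled for repeated subcutaneous regimens. Single-dose NMRI plasma concentration-time curves were combined with the best-fitting square-root expression for the concentration-dependent free fraction. The result was divided by the E19977 MIC.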

[12] = Ratio of fAUC (24 hrs) in NMRI mouse at 240 mg/kg administered every 6 hrs to MIC for Staphylococcus aureus E19977; assay type: functional
How it was run: (§4)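 Modeled free AUC over 24 h divided by the MIC, not measured directly. Single subcutaneous DCX doses were given to NMRI mice, and plasma was assayed by S. lutea bioassay. Noncompartmental analysis used trapezoidal mean points plus a fitted monoexponential extrapolated to 24 h. Free fraction came from a square-root fit to plasma ultrafiltration binding (10–400 mg/liter spike, 1 h, 37°C). The MIC was measured by broth microdilution at pH 7.4.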

[13] = Ratio of fAUC (24 hrs) in NMRI mouse at 400 mg/kg administered every 12 hrs to MIC for Staphylococcus aureus E19977; assay type: functional; how it was run: as §4
[14] = Ratio of fCmax in NMRI mouse at 160 mg/kg administered every 3 hrs to MIC for Staphylococcus aureus E19977; assay type: functional
How it was run: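 Free Cmax/MIC was modelled, not measured. Single-dose subcutaneous plasma curves from NMRI mice were projected to the multiple-dose regimens. Free fraction came from a square-root fit of unbound fraction versus total concentration. Binding was measured by ultrafiltration of mouse plasma spiked with 10–400 mg/liter and held 1 h at 37°C. MIC was for strain E19977.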

Mus musculus [15] = species on record: Mus musculus; assay: Protein binding in NMRI mouse at 90 mg/l by ultrafiltration; assay type: ADME, organism-based; conditions: in vivo
How it was run: (§5)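 Plasma binding was measured by ultrafiltration. EDTA blood from healthy mice, or from NMRI mice infected intraperitoneally for 6 h with E19977, was spiked with DCX at 10–400 mg/liter, with PBS controls. Samples were held 1 h at 37°C, then centrifuged through 30-kDa filters at 3,000 × g for 8 min at 37°C. Total and filtrate drug were measured by S. lutea bioassay.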

Mus musculus [16] = species on record: Mus musculus; assay: Protein binding in NMRI mouse at 30 mg/l by ultrafiltration; assay type: ADME, organism-based; conditions: in vivo; how it was run: as §5
Mus musculus [17] = species on record: Mus musculus; assay: Protein binding in NMRI mouse infected with Staphylococcus aureus E19977 at 30 mg/l by ultrafiltration; assay type: ADME, organism-based; conditions: in vivo; how it was run: as §5
Staphylococcus aureus [18] = assay: Bactericidal activity against Staphylococcus aureus E19977 infected in human THP1 cells assessed as log reduction in bacterial count at 10 times MIC after 24 hrs by time-kill assay; assay type: functional, THP-1
How it was run: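 Intracellular model in THP-1 macrophages: opsonized S. aureus was added at 4 bacteria per macrophage for 45 min. Non-phagocytized bacteria were removed by washing and brief PBS incubation with gentamicin (50 mg/liter). Cells were then incubated up to 24 h with a wide range of extracellular dicloxacillin concentrations. Result is change in log₁₀ CFU per mg cell protein from time zero. n = 3.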

Staphylococcus aureus [19] = assay: Bacteriostatic activity against Staphylococcus aureus E19977 infected in human THP-1 cells at 100 times MIC after 5 hrs; assay type: functional, organism-based; how it was run: as §2
Staphylococcus aureus [20] = assay: Bacteriostatic activity against Staphylococcus aureus E19977 infected in human THP-1 cells at 10 times MIC after 5 hrs; assay type: functional, organism-based; how it was run: as §2
[21] = fT>MIC in Staphylococcus aureus E19977 infected NMRI mouse at 80 mg/kg administered every 3 hrs
Staphylococcus aureus [22] = assay: Antimicrobial activity against Staphylococcus aureus ATCC 25923 by broth microdilution method at pH 5.4
[23] = Ratio of fAUC (24 hrs) in NMRI mouse at 80 mg/kg administered every 3 hrs to MIC for Staphylococcus aureus E19977

In the case of Cc1onc(-c2c(Cl)cccc2Cl)c1C(=O)N[C@@H]1C(=O)N2[C@@H]1SC(C)(C)[C@@H]2C(=O)O [DICLOXACILLIN], the “fT>MIC” value [1] is reported as 35.28%, the Activity (Staphylococcus aureus [2]) is reported as 0.43 mg/L and the Activity (Staphylococcus aureus [3]) is reported as 0.11 mg/L. For the same compound, the Activity (Staphylococcus aureus [4]) was “Active”, the Activity (Staphylococcus aureus [5]) was “Active” and the FC (Staphylococcus aureus [6]) was 3. For the same compound, the FC (Staphylococcus aureus [7]) was under 1, the Activity (Staphylococcus aureus [8]) was “Active” and the AUC at 24 h [9] was 70400 ng·h/mL. For the same compound, the Cmax [10] was 90.1 µg/mL, the fAUC/MIC [11] was 350.73 h and the fAUC/MIC [12] was 572.83 h. For the same compound, the fAUC/MIC [13] was 644.84 h, the Ratio [14] was 81.58 and the Activity (Mus musculus [15]) was 88.7%. The Activity (Mus musculus [16]) was 91.5%, the Activity (Mus musculus [17]) was 91.9% and the FC (Staphylococcus aureus [18]) was under 1. For the same compound, the Activity (Staphylococcus aureus [19]) was “Active”, the Activity (Staphylococcus aureus [20]) was “Active” and the “fT>MIC” value [21] was 66.67%. For the same compound, the MIC (Staphylococcus aureus [22]) was 0.031 µg/mL (≈ 0.0659 µM) and the fAUC/MIC [23] was 168.69 h.
